Consider 16 compounds from ChEMBL document CHEMBL3351575, “Halogenated diarylacetylenes repress c-myc expression in cancer cells” (Bioorg Med Chem Lett, 2014).

Holding throughout (format): functional, cell-based
In test [1] the test system is LS174T. Nature of the test: Induction of p21([…]/Cip1) expression in human LS 174T cells at 1 uM after 36 hrs by Western blotting analysis. In a few lines:
(§1)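 LS174T colon cancer cells exposed to each diarylacetylene at 1 μM for 36 h, alongside a DMSO vehicle control and a reference compound; cell lysates then probed by western blot, with β-tubulin as the loading control.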

In test [2] the test system is LS174T. The test can be described thus: Inhibition of c-myc expression in human LS 174T cells at 1 uM after 36 hrs by Western blotting analysis. In short, it runs like this:
as §1
For orientation: Immunoblotting shows a protein as a band on a membrane.

Test [3] in a line: Antiproliferative activity against human LS 174T cells after 4 days by Vi-Cell cell viability analyzer. As to conditions: LS174T, 96 h.

The source made the active and inactive calls. The calls are words filed in the database; no cut-off is given here.

The term IC50 denotes the concentration that inhibits the measured activity by half. High values mean lower potency, low ones higher potency. `CN(C)c1ccc(C#Cc2ccc(F)cc2)cc1`: the outcome in the test with LS174T [1] was Active. For the same compound, in the test on LS174T [2], the inhibition result was “Active”. In test [3], this compound returned an IC50 of more than 3000 nM.
Regarding `CN(C)c1ccc(C#Cc2ccc(F)c(F)c2)cc1`, the result in the test on LS174T [1] was Active. In addition, in the test with LS174T [2], the inhibition result was “Active”. The IC50 in test [3] is more than 3000 nM.
In test [3], `CN(C)c1ccc(C#Cc2cc(F)cc(F)c2)cc1` displayed an IC50 of more than 3000 nM.
In the case of `CN(C)c1ccc(C#Cc2ccccc2Cl)cc1`, in the test with LS174T [1], the outcome was Active. Besides, in the test on LS174T [2], the inhibition result was “Active”. The compound further displayed an IC50 in test [3] of 31 nM.
Take `CN(C)c1ccc(C#Cc2ccccc2F)cc1`: the result in the test on LS174T [1] was Active. Moreover, in the test on LS174T [2], the inhibition entry was “Active”. The compound further showed a concentration for half-maximal inhibition (IC50) in test [3] of 39 nM.
As to `CN(C)c1ccc(C#Cc2ccccc2)cc1`, the outcome with LS174T [1] was Active. The inhibition entry with LS174T [2] is “Active”. The IC50 in test [3] is more than 3000 nM.
`CNc1ccc(C#Cc2c(F)cccc2F)cc1`: the outcome in the test on LS174T [1] was Active. The inhibition entry in the test with LS174T [2] was “Active”. This compound also displayed an IC50 in test [3] of 23 nM.
Consider `CN(C)c1ccc(C#Cc2c(F)cccc2Cl)cc1`, for which the outcome in the test on LS174T [1] was Active. In addition, the inhibition result in the test with LS174T [2] is “Active”. Moreover, in test [3], the midpoint of inhibition, the IC50, lay at 19 nM.
Consider `CN(C)c1ccc(C#Cc2cccc(F)c2)cc1`, for which the result in the test on LS174T [1] was Active. Besides, the inhibition result in the test with LS174T [2] was “Active”. Further, in test [3], the IC50 was more than 3000 nM.
In the case of `CN(C)c1ccc(C#Cc2c(F)cccc2F)cc1`, the result with LS174T [1] was Active. In addition, the inhibition entry in the test with LS174T [2] is “Active”. The midpoint of inhibition in test [3], the IC50, lay at 23 nM.
The compound `CN(C)c1ccc(C#Cc2cc(F)ccc2F)cc1` had an IC50 in test [3] of 55 nM.
`CN(C)c1ccc(C#Cc2cccc(F)c2F)cc1` returned a concentration for half-maximal inhibition (IC50) in test [3] of 119 nM.
Regarding `CN(C)c1ccc(C#Cc2ccc(F)cc2F)cc1`, inhibition in test [3] was half-maximal at 56 nM (IC50).
`Nc1ccc(C#Cc2c(F)cccc2F)cc1` had a concentration for half-maximal inhibition (IC50) in test [3] of 55 nM.
For `CN(C)c1ccc(C#Cc2c(Cl)cccc2Cl)cc1`, the outcome with LS174T [1] was Active. The inhibition entry with LS174T [2] was “Active”. In test [3], this compound registered an IC50 of 52 nM.
As to `CN(C)c1ccc(/C=C/c2c(F)cccc2F)cc1`, in the test on LS174T [1], the outcome was Active. For the same compound, the inhibition result in the test on LS174T [2] was “Active”. Also, 59 nM corresponded to half-maximal inhibition in test [3] (IC50).
